Data taken from ChEMBL document CHEMBL4396903, “Chain-Shortened Myostatin Inhibitory Peptides Improve Grip Strength in Mice” (ACS Med Chem Lett, 2019).
The source made the active and inactive calls. The calls are words filed in the database; no cut-off is given here. Square brackets hold non-standard residues; d marks the D form. Peptide text beside a SMILES is read from it. * marks the point of attachment. Acetyl(2-naphthyloxy) = O=C(COc1ccc2ccccc2c1)*; Chg = N[C@H](C(=O)O)C1CCCCC1

How the values were obtained:
[1] = system: Mus musculus; test: In vivo induction of muscular hypertrophy in mdx mouse assessed as increase in weight of TA muscles at 30 nmol, im administered on 0 and 14 day and measured on day 42 by relative to control; assay type: functional
[2] = system: Mus musculus; test: In vivo induction of muscular hypertrophy in mdx mouse assessed as hind limb strength at 30 nmol, im administered on 0 and 14 day and measured on day 42 by grip strength meter method (reference value: 4.41 +/- 0.31 Kg); assay type: functional
[3] = system: Mus musculus; test: In vivo induction of muscular hypertrophy in mdx mouse assessed as increase in muscle function at 30 nmol, im administered on 0 and 14 day and measured on day 42 by grip strength meter method relative to control; assay type: functional
[4] = target: Growth/differentiation factor 8 (Homo sapiens) (UniProt O14793); test: Inhibition of myostatin (unknown origin) expressed in HEK293 cells at 0.3 uM incubated for 4 hrs by dual luciferase reporter gene assay; assay type: cell-based
Summary of the method: (§1)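 Luciferase reporter assay of myostatin inhibition in HEK293 cells. Peptides were prepared as 3 mM DMSO stocks, then tested at a single final concentration (10, 3 or 0.3 μM). Results are given as mean ± SD (n = 3).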

[5] = system: Mus musculus; test: In vivo induction of muscular hypertrophy in im dosed mdx mouse assessed as increase in gastrocnemius muscle fiber size administered on 0 and 14 day and measured on day 42 by hematoxylin and eosin staining based assay; assay type: functional, organism-based
Summary of the method: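 Male mdx mice aged 5 weeks received intramuscular injections, with saline-injected controls. Gastrocnemius fiber size was assessed histologically by hematoxylin and eosin staining.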

[6] = system: Mus musculus; test: In vivo induction of muscular hypertrophy in im dosed C57BL/6 mouse assessed as increase in gastrocnemius muscle fiber size administered on 0 and 14 day and measured on day 42 by hematoxylin and eosin staining based assay; assay type: functional, organism-based
[7] = target: Growth/differentiation factor 8 (Homo sapiens) (UniProt O14793); test: Inhibition of myostatin (unknown origin) expressed in HEK293 cells at 10 uM incubated for 4 hrs by dual luciferase reporter gene assay; assay type: cell-based; summary of the method: as §1

Chain of Growth/differentiation factor 8 (Homo sapiens) (O14793 267-375 limits assumed): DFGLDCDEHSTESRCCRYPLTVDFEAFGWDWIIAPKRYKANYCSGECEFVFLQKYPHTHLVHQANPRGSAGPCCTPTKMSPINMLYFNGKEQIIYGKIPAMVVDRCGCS

| inhibition [4] | inhibition [7] | Compound | other results |
| --- | --- | --- | --- |
| Active | – | CC[C@H](C)[C@H](NC(=O)[C@H](CCC(N)=O)NC(=O)[C@@H](NC(=O)[C@H](CCCCN)NC(=O)[C@@H](NC(=O)[C@H](Cc1c[nH]c2ccccc12)NC(=O)[C@H](CCCNC(=N)N)NC(=O)[C@@H](NC(=O)[C@H](Cc1ccc(O)cc1)NC(=O)[C@@H](N)Cc1c[nH]c2ccccc12)[C@@H](C)CC)[C@@H](C)CC)C1CCCCC1)C(=O)N[C@@H](Cc1c[nH]c2ccccc12)C(=O)N[C@@H](CO)C(=O)N[C@@H](CCCCN)C(=O)N[C@H](C(=O)N[C@@H](CCCNC(=N)N)C(=O)N[C@@H](CC(C)C)C(N)=O)C1CCCCC1 | – |
| – | Active | H-SRIEWIKIQIISKLRL-NH2 | – |
| Active | – | H-WYFRWIKIQIWSKLRL-NH2 | – |
| – | Active | H-SRIEWIKIQIWSKLRL-NH2 | – |

Second part, the compound before the results:

| Compound | inhibition [4] | inhibition [7] | other results |
| --- | --- | --- | --- |
| CC[C@H](C)[C@H](NC(=O)[C@H](CCC(N)=O)NC(=O)[C@@H](NC(=O)[C@H](CCCCN)NC(=O)[C@@H](NC(=O)[C@@H](Cc1c[nH]c2ccccc12)NC(=O)[C@H](CCCNC(=N)N)NC(=O)[C@@H](NC(=O)[C@H](Cc1ccc(O)cc1)NC(=O)[C@@H](N)Cc1c[nH]c2ccccc12)[C@@H](C)CC)[C@@H](C)CC)C1CCCCC1)C(=O)N[C@@H](Cc1c[nH]c2ccccc12)C(=O)N[C@@H](CO)C(=O)N[C@@H](CCCCN)C(=O)N[C@H](C(=O)N[C@@H](CCCNC(=N)N)C(=O)N[C@@H](CC(C)C)C(N)=O)C1CCCCC1 | – | – | Activity [1]: 114%; Activity [2]: 5.92 kg/kg; Activity [3]: 130% |
| H-WYIRWIKIQIWSKLRL-NH2 | Active | – | Activity [5]: Active; Activity [6]: Active |
| CC[C@H](C)[C@H](NC(=O)[C@H](CCC(N)=O)NC(=O)[C@@H](NC(=O)[C@H](CCCCN)NC(=O)[C@@H](NC(=O)[C@H](Cc1c[nH]c2ccccc12)NC(=O)[C@H](CCCNC(=N)N)NC(=O)[C@@H](NC(=O)[C@H](Cc1ccc(O)cc1)NC(=O)[C@@H](N)Cc1c[nH]c2ccccc12)[C@@H](C)CC)[C@@H](C)CC)C1CCCCC1)C(=O)N[C@@H](Cc1c[nH]c2ccccc12)C(=O)N[C@@H](CO)C(=O)N[C@@H](CCCCN)C(=O)N[C@@H](CC(C)C)C(=O)N[C@@H](CCCNC(=N)N)C(=O)N[C@@H](CC(C)C)C(N)=O (H-WYIRWIK[Chg]QIWSKLRL-NH2) | Active | – | – |
| CC[C@H](C)[C@H](NC(=O)[C@H](CCC(N)=O)NC(=O)[C@@H](NC(=O)[C@H](CCCCN)NC(=O)[C@@H](NC(=O)[C@H](Cc1c[nH]c2ccccc12)NC(=O)[C@H](CCCNC(=N)N)NC(=O)[C@@H](NC(=O)[C@H](Cc1ccc(O)cc1)NC(=O)[C@@H](N)Cc1c[nH]c2ccccc12)[C@@H](C)CC)[C@@H](C)CC)[C@@H](C)CC)C(=O)N[C@@H](Cc1c[nH]c2ccccc12)C(=O)N[C@@H](CO)C(=O)N[C@@H](CCCCN)C(=O)N[C@H](C(=O)N[C@@H](CCCNC(=N)N)C(=O)N[C@@H](CC(C)C)C(N)=O)C1CCCCC1 (H-WYIRWIKIQIWSK[Chg]RL-NH2) | Active | – | – |
| H-WYIEAIKIQILSKLRL-NH2 | – | Active | – |
| CC[C@H](C)[C@H](NC(=O)[C@H](CCCNC(=N)N)NC(=O)[C@H](CO)NC(=O)[C@H](Cc1ccc(O)cc1)NC(=O)[C@H](CCCNC(=N)N)NC(=O)[C@@H](NC(=O)[C@H](CC(N)=O)NC(=O)[C@H](CCC(N)=O)NC(=O)[C@H](CCCNC(=N)N)NC(=O)COc1ccc2ccccc2c1)[C@@H](C)O)C(=O)N[C@@H](CCC(=O)O)C(=O)N[C@@H](Cc1c[nH]c2ccccc12)C(=O)N[C@H](C(=O)N[C@@H](CCCCN)C(=O)N[C@H](C(=O)N[C@@H](CCC(N)=O)C(=O)N[C@H](C(=O)N[C@H](C(=O)N[C@@H](CO)C(=O)N[C@@H](CCCCN)C(=O)N[C@@H](CC(C)C)C(=O)N[C@@H](CCCNC(=N)N)C(=O)N[C@@H](CC(C)C)C(N)=O)[C@@H](C)CC)[C@@H](C)CC)[C@@H](C)CC)[C@@H](C)CC ({Acetyl(2-naphthyloxy)}-RQNTRYSRIEWIKIQIISKLRL-NH2) | – | – | Activity [6]: Active |
| H-WYIRWIKIQFWSKLRL-NH2 | Active | – | – |
| H-SRIEAIKIQILSKLRL-NH2 | – | inactive | – |
